Results pooled from the literature.
Lines come from different studies, so protocols differ.
RPS6KA6: Ribosomal protein S6 kinase alpha-6 (RPS6KA6, Homo sapiens, UniProt Q9UK32)
RPS6KA6 C-terminal kinase domain: Ribosomal protein S6 kinase alpha-6, C-terminal kinase domain (RPS6KA6, Homo sapiens, UniProt Q9UK32)
RPS6KA6 N-terminal kinase domain: Ribosomal protein S6 kinase alpha-6, N-terminal kinase domain (RPS6KA6, Homo sapiens, UniProt Q9UK32)

Compound	target	test	conditions	endpoint	result
COc1cc2ncnc(Nc3ccc(Oc4ccccc4)c(C)c3C)c2cc1OC	RPS6KA6	enzyme activity, inhibitor	1 µM	inhibition	19%
CCN(CC)CCNC(=O)c1c(C)[nH]c(/C=C2\C(=O)Nc3ccc(F)cc32)c1C	RPS6KA6	cell-free assay	0.5 µM	remaining signal	17.5%
O=C(N1CCS(=O)(=O)CC1)N1C[C@H](c2ccc(OC(F)(F)F)cc2)C[C@H](c2nc(C3CC3)no2)C1	RPS6KA6 C-terminal kinase domain	cell-free assay, competition with immobilised ligand	1 µM	remaining binding	100%
CCOc1cc(-c2nncn2C)ccc1Nc1ncc2cc(C)nc(NCC(C)(C)C)c2n1	RPS6KA6	enzyme activity, inhibitor, FRET	1 µM	inhibition	24%
CC1(C)NC(=O)c2[nH]c3c(Cl)c(Cl)ccc3c2C1C#N (centres unmarked)	RPS6KA6	thermal stability, DSF	10 µM	ΔTm	2.2 °C
CC/C(=N\NC(=O)NCc1cccc(O)c1)c1ccc(O)c(C)c1O	RPS6KA6	enzyme activity, inhibitor	0.1 µM	inhibition	66.4%
Cn1c2c(c3ccc(Cl)c(Cl)c31)C(C#N)C(C)(C)NC2=O (centres unmarked)	RPS6KA6	thermal stability, DSF	10 µM	ΔTm	2.6 °C
N[C@H]1CCN(c2nccc(-c3cnn4ncccc34)n2)C1	RPS6KA6 N-terminal kinase domain	binding, competition with immobilised ligand	1 µM	remaining binding	100%
N#CC1c2c([nH]c3c(Cl)c(Cl)ccc23)C(=O)NC12CCCCC2 (racemic)	RPS6KA6	thermal stability, DSF	10 µM	ΔTm	1.6 °C
c1cnn2ncc(-c3ccnc(N4CCC45COC5)n3)c2c1	RPS6KA6 C-terminal kinase domain	binding, competition with immobilised ligand	1 µM	remaining binding	66%
Cn1c2c(Cl)c(Cl)ccc2c2cn[nH]c(=O)c21	RPS6KA6	thermal stability, DSF	10 µM	ΔTm	2 °C
Cc1nc(C2CCN(C(=O)c3ccc(OC(F)(F)F)cc3N)CC2)c2ncc(N3CCN(C)CC3)cc2n1	RPS6KA6 C-terminal kinase domain	cell-free assay, competition with immobilised ligand	1 µM	remaining binding	100%
CS(=O)(=O)CCNCc1ccc(-c2ccc3ncnc(Nc4ccc(OCc5cccc(F)c5)c(Cl)c4)c3c2)o1	RPS6KA6	cell-free assay	0.5 µM	remaining signal	108%
Cc1cnc(NC2CCOCC2)nc1-n1cnc(C(=O)NC(CN)c2cc(F)cc(Cl)c2)c1 (centres unmarked)	RPS6KA6	enzyme activity, inhibitor, radiometric	1 µM	remaining activity	17%
O=C(Nc1cnn(-c2csc(C(=O)NC3COC3)c2)c1)Nc1c(F)cccc1Cl	RPS6KA6	enzyme activity, inhibitor	5 µM	remaining activity	92.2%
Cn1c2c(c3ccc(Cl)c(Cl)c31)C(C#N)C1(CCCCC1)NC2=O (racemic)	RPS6KA6	thermal stability, DSF	10 µM	ΔTm	0 °C
C[C@@H]1CCN(c2nccc(-c3cnn4ncccc34)n2)C1	RPS6KA6 C-terminal kinase domain	binding, competition with immobilised ligand	1 µM	remaining binding	66%
O=C1Nc2ccc(Cl)cc2C1=Cc1cc(Cl)c(O)c(Cl)c1	RPS6KA6	cell-free assay	0.5 µM	remaining signal	78.5%

Compound	target	test	conditions	endpoint	result
CS(=O)(=O)N1CCCC(NC(=O)[C@H](CCC2CCCCC2)NC(=O)c2ccc(CNC(=O)c3cnc4ccccn34)cc2)C1 (some centres unmarked)	RPS6KA6 N-terminal kinase domain	cell-free assay, competition with immobilised ligand	0.1 µM	remaining binding	97%
CNC(=O)c1cc(Oc2ccc(NC(=O)Nc3ccc(Cl)c(C(F)(F)F)c3)cc2)ccn1	RPS6KA6	enzyme activity, inhibitor	10 µM	inhibition	-16%
CN1CC(Oc2cnc(C#N)cc2-c2ccn3nc(NC(=O)C4CC4)cc3c2)C1	RPS6KA6	enzyme activity, inhibitor	1 µM	inhibition	-4%
O=C(N[C@H]1CCCCC/C=C\C2C[C@@]2(C(=O)O)NC(=O)[C@@H]2C[C@@H](Oc3ccncc3)CN2C1=O)OC1CCCC1 (some centres unmarked)	RPS6KA6 N-terminal kinase domain	binding, competition with immobilised ligand	1 µM	remaining binding	60%
COc1ccc(COc2ccc(Cc3cnc(N)nc3N)cc2OC)cc1	RPS6KA6	cell-free assay	0.5 µM	remaining signal	101%
Nc1ncnc2occ(-c3ccc(NC(=O)Nc4cc(C(F)(F)F)ccc4F)cc3)c12	RPS6KA6 C-terminal kinase domain	cell-free assay, inhibitor	20 µM	remaining signal	18%
Cc1ccc(C(=O)Nc2ccc(CN3CCN(C)CC3)c(C(F)(F)F)c2)cc1C#Cc1cnc2cccnn12	RPS6KA6	enzyme activity, inhibitor	23.5 nM	remaining activity	93%
O=C(O)[C@H]1[C@H](Cn2nnc3ccccc3c2=O)CC[C@@H]1C(=O)c1ccc(OCCC2CCOCC2)cc1	RPS6KA6 N-terminal kinase domain	cell-free assay, competition with immobilised ligand	1 µM	remaining binding	86%
CC(C)(C)c1nc(-c2cccc(NS(=O)(=O)c3c(F)cccc3F)c2F)c(-c2ccnc(N)n2)s1	RPS6KA6	enzyme activity, inhibitor, radiometric	1 µM	remaining activity	98%
CN(CCCC(F)(F)F)c1nccc(-c2cnn3ncccc23)n1	RPS6KA6 C-terminal kinase domain	binding, competition with immobilised ligand	1 µM	remaining binding	100%
C[C@H](NC(=O)c1cnc2n1[C@](C)(Cc1ccc(C#N)cc1)C(=O)N2c1cc(Cl)c(F)c(Cl)c1)C(=O)NC1(c2ccccn2)CC1	RPS6KA6 N-terminal kinase domain	cell-free assay, competition with immobilised ligand	1 µM	remaining binding	91%
F[C@@H]1CCN(c2nccc(-c3cnn4ncccc34)n2)C1	RPS6KA6 N-terminal kinase domain	binding, competition with immobilised ligand	1 µM	remaining binding	82%
Oc1ccc(-c2nc(-c3ccncc3)c(-c3ccc(F)cc3)[nH]2)cc1	RPS6KA6	cell-free assay	0.5 µM	remaining signal	110%
CO[C@H]1CC[C@H](CNc2ccc(S(=O)(=O)NC(=O)c3ccc(N4CCN(CC5=C(c6ccc(Cl)cc6)CC(C)(C)CC5)CC4)cc3Oc3cnc4[nH]ccc4c3)cc2[N+](=O)[O-])CC1	RPS6KA6 C-terminal kinase domain	cell-free assay, competition with immobilised ligand	1 µM	remaining binding	81%
Cc1ccc(NC(=O)c2ccc(C)c(C(F)(F)F)c2)cc1C#Cc1nn(C2CCC(O)CC2)c2ncnc(N)c12 (centres unmarked)	RPS6KA6	cell-free assay	10 µM	remaining signal	44%
Cn1cc(Cl)c2c(Oc3c(F)cc(Nc4cc(Cl)nc(N)n4)cc3F)ccnc21	RPS6KA6 C-terminal kinase domain	cell-free assay, competition with immobilised ligand	0.1 µM	remaining binding	100%
N#CCCc1ccc2c(c1)-c1[nH]c3ccc([N+](=O)[O-])cc3c1CC(=O)N2	RPS6KA6	cell-free assay	0.5 µM	remaining signal	13.4%
